How the values were obtained:
[1] = molecular target: T1, Alpha-1A adrenergic receptor (Rattus norvegicus) (UniProt P43140); assay: ADRA1A blocking activity assessed by antagonism of (-)-NE induced contractions on isolated rat prostatic vas deferens; type: functional, tissue-based
T1 sequence (whole entry): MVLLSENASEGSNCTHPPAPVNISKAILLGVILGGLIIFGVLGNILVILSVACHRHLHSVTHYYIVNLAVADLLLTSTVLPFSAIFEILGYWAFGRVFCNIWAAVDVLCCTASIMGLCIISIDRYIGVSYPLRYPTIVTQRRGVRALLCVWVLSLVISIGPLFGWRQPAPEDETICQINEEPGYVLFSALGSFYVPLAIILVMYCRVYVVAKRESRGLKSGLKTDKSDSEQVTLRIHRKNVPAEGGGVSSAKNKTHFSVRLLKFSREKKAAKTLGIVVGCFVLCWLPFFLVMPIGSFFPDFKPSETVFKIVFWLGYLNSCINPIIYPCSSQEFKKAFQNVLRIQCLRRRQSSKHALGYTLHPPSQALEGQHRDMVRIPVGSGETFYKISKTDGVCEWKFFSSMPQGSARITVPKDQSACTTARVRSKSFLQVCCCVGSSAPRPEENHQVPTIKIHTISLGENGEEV
Method in brief: (§1)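 Isolated rat tissue: each antagonist concentration tested four times over 0.01–1 μM; pK_B calculated by van Rossum method from shifts of (-)-noradrenaline contraction curves (vas deferens, α1A; thoracic aorta, α1D) or (-)-phenylephrine contraction curves (spleen, α1B).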

[2] = molecular target: T2, Alpha-1A adrenergic receptor (Homo sapiens, UniProt P35348); assay: Displacement of [3H]prazosin from cloned human ADRA1A expressed in CHO cells; type: cell-based
T2 sequence (P35348 whole entry): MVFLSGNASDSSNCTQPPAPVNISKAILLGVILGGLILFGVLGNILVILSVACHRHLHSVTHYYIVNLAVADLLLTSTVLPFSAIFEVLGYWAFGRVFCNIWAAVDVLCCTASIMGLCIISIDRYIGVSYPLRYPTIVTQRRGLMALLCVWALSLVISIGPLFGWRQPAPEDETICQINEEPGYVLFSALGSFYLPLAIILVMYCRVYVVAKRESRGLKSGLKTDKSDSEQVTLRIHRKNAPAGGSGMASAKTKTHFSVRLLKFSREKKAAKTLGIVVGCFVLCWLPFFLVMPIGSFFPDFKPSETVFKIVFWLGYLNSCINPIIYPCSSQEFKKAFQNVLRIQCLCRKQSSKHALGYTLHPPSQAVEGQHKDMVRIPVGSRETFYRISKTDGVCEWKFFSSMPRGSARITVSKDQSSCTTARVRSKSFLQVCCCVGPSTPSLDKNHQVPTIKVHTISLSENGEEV

[3] = molecular target: T3, Alpha-1B adrenergic receptor (Homo sapiens, UniProt P35368); assay: Displacement of [3H]prazosin from cloned human ADRA1B expressed in CHO cells; type: cell-based
T3 sequence (P35368 whole entry): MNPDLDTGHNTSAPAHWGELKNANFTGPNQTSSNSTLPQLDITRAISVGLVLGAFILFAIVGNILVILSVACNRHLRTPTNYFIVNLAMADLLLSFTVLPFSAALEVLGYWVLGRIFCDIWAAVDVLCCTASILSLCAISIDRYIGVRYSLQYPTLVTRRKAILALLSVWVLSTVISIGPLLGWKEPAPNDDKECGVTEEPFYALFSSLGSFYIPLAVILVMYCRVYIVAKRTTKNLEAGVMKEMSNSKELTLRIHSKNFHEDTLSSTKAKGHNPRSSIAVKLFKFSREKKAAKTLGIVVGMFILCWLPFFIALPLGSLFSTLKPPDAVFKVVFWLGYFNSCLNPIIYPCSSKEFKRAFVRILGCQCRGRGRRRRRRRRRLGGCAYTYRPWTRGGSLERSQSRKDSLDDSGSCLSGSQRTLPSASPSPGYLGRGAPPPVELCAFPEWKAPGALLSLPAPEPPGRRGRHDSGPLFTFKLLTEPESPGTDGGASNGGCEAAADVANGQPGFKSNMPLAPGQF

[4] = molecular target: T4, Alpha-1B adrenergic receptor (Rattus norvegicus) (UniProt P15823); assay: ADRA1B blocking activity assessed by antagonism of (-)-phenylephrine induced contractions on isolated rat spleen; type: functional, tissue-based; method in brief: as §1
T4 sequence (whole entry): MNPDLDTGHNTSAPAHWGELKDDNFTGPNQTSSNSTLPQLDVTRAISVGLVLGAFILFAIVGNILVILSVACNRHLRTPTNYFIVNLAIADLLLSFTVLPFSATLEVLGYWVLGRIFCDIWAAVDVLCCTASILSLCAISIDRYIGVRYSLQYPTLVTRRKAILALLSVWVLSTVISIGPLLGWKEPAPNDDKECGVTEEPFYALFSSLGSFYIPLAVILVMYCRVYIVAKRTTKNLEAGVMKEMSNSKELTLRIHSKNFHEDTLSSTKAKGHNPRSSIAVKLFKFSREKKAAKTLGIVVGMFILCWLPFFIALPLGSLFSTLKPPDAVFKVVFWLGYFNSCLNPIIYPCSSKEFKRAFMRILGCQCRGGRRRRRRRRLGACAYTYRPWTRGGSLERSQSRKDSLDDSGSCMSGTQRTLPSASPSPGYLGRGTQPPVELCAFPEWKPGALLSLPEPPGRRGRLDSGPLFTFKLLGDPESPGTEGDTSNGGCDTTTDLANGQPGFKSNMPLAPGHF

[5] = test system: PC-3; assay: Cytotoxic activity on human PC3 prostate cancer cells by SRB assay; type: functional; conditions: for GI50 / LC50 (50% lethal concentration) / TGI: Homo sapiens, PC-3
Method in brief: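 NCI-protocol SRB assay on PC-3 cells grown in DMEM/10% FBS/2 mM glutamine. Seeded 24 h, then compounds in medium for 48 h at 37 °C, 5% CO2, in quadruplicate. A time-zero plate was read. Cells TCA-fixed, stained with 0.4% SRB, absorbance at 520 nm. GI50, TGI and LC50 interpolated from % growth versus log concentration.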

[6] = molecular target: T5, 5-hydroxytryptamine receptor 1A (Homo sapiens, UniProt P08908); assay: Displacement of [3H]8-hydroxy-2-(di-n-propylamino)tetralin from cloned human 5HT1A receptor expressed in HeLa cells; type: cell-based
T5 sequence (P08908 whole entry): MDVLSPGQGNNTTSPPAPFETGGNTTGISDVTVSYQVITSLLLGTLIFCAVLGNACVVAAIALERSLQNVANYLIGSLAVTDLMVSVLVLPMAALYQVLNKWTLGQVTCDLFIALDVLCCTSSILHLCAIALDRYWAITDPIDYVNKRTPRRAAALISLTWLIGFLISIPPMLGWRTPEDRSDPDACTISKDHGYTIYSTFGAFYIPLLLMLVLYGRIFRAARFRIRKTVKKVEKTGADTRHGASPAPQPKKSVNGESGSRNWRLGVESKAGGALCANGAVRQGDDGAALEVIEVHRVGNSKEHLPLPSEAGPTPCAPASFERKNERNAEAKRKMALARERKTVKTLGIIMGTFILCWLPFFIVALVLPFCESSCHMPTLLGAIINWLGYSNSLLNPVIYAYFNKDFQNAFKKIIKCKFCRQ
Method in brief: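 Radioligand binding on cloned human receptors, with [3H]prazosin for α1 subtypes (CHO cells) and [3H]8-OH-DPAT for 5-HT1A (HeLa cells); each experiment in triplicate, Ki from two to three experiments agreeing within ±20%, reported as pKi.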

| SMILES | pKb [1] | Ki [2] [nM] | Ki [3] [nM] | pKb [4] | GI50 [5] [nM] | LC50 (50% lethal concentration) [5] [nM] | TGI [5] [nM] | Ki [6] [nM] | Activity [5] [%] |
| --- | --- | --- | --- | --- | --- | --- | --- | --- | --- |
| COc1cccc(OC)c1OCCNCCOc1ccccc1OCc1ccc(C)cc1 | 8.23 | 2 | 0.251 | 8.43 | 7800 | 61700 | 27500 | 22.4 |  |
| COc1cccc(OC)c1OCCNCCOc1ccccc1OCc1ccc(Cl)cc1 [CLOPENPHENDIOXAN] | 8.17 | 0.251 | 1 | 8.06 | 2400 | 52500 | 14500 | 15.5 |  |
| COc1ccc(COc2ccccc2OCCNCCOc2c(OC)cccc2OC)cc1 | 8.54 | 2 | 0.398 | 9.51 | 8500 |  | 34700 | 17.4 | <50 |
| COc1cccc(OC)c1OCCNCCOc1ccccc1OCc1cccc([N+](=O)[O-])c1 | 8.85 | 0.316 | 0.794 | 8.74 | 13200 |  | 38900 | 20.9 | <50 |
| COc1cccc(COc2ccccc2OCCNCCOc2c(OC)cccc2OC)c1 | 8.3 | 2 | 2 | 8.31 | 2500 | 61700 | 15100 | 30.9 |  |
| COc1cccc(OC)c1OCCNCCOc1ccccc1OCc1ccccc1 | 8.39 | 0.468 | 0.537 | 8.3 | 26900 | 193000 | 76900 | 11.7 |  |
| COc1cccc(OC)c1OCCNCCOc1ccccc1OCc1ccccc1C | 7.81 | 1.58 | 0.794 | 7.67 | 11500 |  | 33900 | 11.2 | <50 |
| COc1ccccc1COc1ccccc1OCCNCCOc1c(OC)cccc1OC | 8.53 | 2 | 6.31 | 8.13 | 8900 | 100000 | 30200 | 23.4 |  |
| COc1cccc(OC)c1OCCNCCOc1ccccc1OCc1ccccc1Cl | 8.56 | 1.41 | 0.562 | 7.52 | 5400 | 58900 | 17800 | 4.79 |  |
| COc1cccc(OC)c1OCCNCCOc1ccccc1OCc1cccc(C)c1 | 8.3 | 0.398 | 0.251 | 8.2 | 12000 | 87100 | 32300 | 18.2 |  |
| COc1cccc(OC)c1OCCNCCOc1ccccc1OCc1ccc([N+](=O)[O-])cc1 | 8.58 | 1.26 | 0.398 | 9.02 | 12000 |  | 43600 | 11.7 | <50 |
| COc1cccc(OC)c1OCCNCCOc1ccccc1OCc1ccccc1[N+](=O)[O-] | 8.2 | 7.94 | 2.51 | 8.56 | 13200 | 95500 | 34700 | 24 |  |
| COc1cccc(OC)c1OCCNCCOc1ccccc1OCc1cccc(Cl)c1 | 8.12 | 0.251 | 0.158 | 7.93 | 5900 | 58900 | 20400 | 6.61 |  |

Reference: ChEMBL document CHEMBL1141864, “Structure-activity relationships in 1,4-benzodioxan-related compounds. 8.(1) {2-[2-(4-chlorobenzyloxy)phenoxy]ethyl}-[2-(2,6-dimethoxyphenoxy)ethyl]amine (clopenphendioxan) as a tool to highlight the involvement of alpha1D- and alpha1B-adrenoreceptor subtypes in the regulation of human PC-3 …” (J Med Chem, 2005)
